{"source": "paper PMC11868578", "about": "(Nature Communications, 2025)", "key": {"PVY": {"tested_on": "PVY", "assay": "Inactivation activity against PVY", "format": "in vivo", "conditions": "read-out: Inhibition rate (inactivation activity) against PVY"}, "PMMoV": {"tested_on": "PMMoV", "assay": "Inactivation activity against PMMoV", "format": "in vivo", "conditions": "read-out: Inhibition rate (inactivation activity) against PMMoV"}, "TSWV": {"tested_on": "TSWV", "assay": "Anti-TSWV assay, half-leaf method on Nicotiana glutinosa", "format": "in vivo, tomato spotted wilt virus", "conditions": "for Curative effect (%) / Inactive effect (%) (inactivation activity) / Protective effect (%): 500 µg/mL, half-leaf method, N. glutinosa, mean ± SD, n = 3; for EC50: Orthotospovirus tomatomaculae, in Nicotiana glutinosa", "summary_of_the_method": "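Half-leaf test on healthy N. glutinosa, leaves pre-dusted with carborundum and virus extract brushed on. Curative: leaves rinsed 30 min after inoculation, then agent put on the right half. Protective: agent put on 12 h before inoculation. Inactivation: agent mixed 1:1 with virus extract on ice for 30 min, then put on the right half; left half got buffer-diluted virus. Plants grown at 25 °C day/23 °C night. Lesions counted after about 2 days. EC50 from 31.25–500 µg/mL.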"}, "[1]": {"tested_on": "N-YFP IBs (N protein condensates)", "assay": "N-YFP inclusion bodies", "format": "cell-based, Nicotiana benthamiana"}, "N WT (NWT)": {"target": "T1, N WT (NWT) (Tomato spotted wilt virus (TSWV), UniProt P26000 1-258)", "T1 sequence": "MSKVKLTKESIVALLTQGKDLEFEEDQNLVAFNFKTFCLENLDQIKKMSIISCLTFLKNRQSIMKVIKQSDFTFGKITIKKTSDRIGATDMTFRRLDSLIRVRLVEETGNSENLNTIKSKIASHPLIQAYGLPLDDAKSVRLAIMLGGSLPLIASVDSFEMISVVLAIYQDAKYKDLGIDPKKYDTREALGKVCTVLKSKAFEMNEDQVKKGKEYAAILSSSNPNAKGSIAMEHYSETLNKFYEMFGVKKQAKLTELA", "assay": "BLI"}}, "data": [{"molecule": "NC(=O)c1ncn([C@@H]2O[C@H](CO)[C@@H](O)[C@H]2O)n1", "note": "[Ribavirin]", "values": [{"measurement": "inhibition at 500 µg/mL", "setting": "PVY", "result": 55.3, "unit": "%"}, {"measurement": "inhibition at 500 µg/mL", "setting": "PMMoV", "result": 56.5, "unit": "%"}, {"measurement": "Curative effect (%)", "setting": "TSWV", "result": "39.2 ± 3.2", "unit": "%"}, {"measurement": "Inactive effect (%) (inactivation activity)", "setting": "TSWV", "result": "43.7 ± 7.5", "unit": "%"}, {"measurement": "Protective effect (%)", "setting": "TSWV", "result": "40.4 ± 6.8", "unit": "%"}, {"measurement": "Inactive effect (%) (inactivation activity)", "setting": "TSWV; listed as ribavirin", "result": 43.7, "unit": "%"}, {"measurement": "EC50", "setting": "TSWV", "result": "802 ± 12.6", "unit": "µg/mL"}]}, {"molecule": "OCCCCCCO", "note": "[1,6-hexanediol]", "values": [{"measurement": "Effect on N-YFP particle number, leaves treated at 36 h", "setting": "[1]; 36 hpi", "result": "significant reduction in particle number"}, {"measurement": "Effect on large N-YFP granules, leaves treated at 72 h", "setting": "[1]; 72 hpi", "result": "difficult to observe a significant decrease in the number of large particles"}]}, {"molecule": "CNCC(=O)N[C@@H](CO)C(=O)N[C@H]1[C@H](O)[C@@H](O)[C@H](n2ccc(N)nc2=O)O[C@@H]1C(N)=O", "note": "[Ningnanmycin]", "values": [{"measurement": "inhibition at 500 µg/mL", "setting": "PVY", "result": 77.6, "unit": "%"}, {"measurement": "inhibition at 500 µg/mL", "setting": "PMMoV", "result": 72, "unit": "%"}, {"measurement": "Curative effect (%)", "setting": "TSWV", "result": "57.9 ± 1.5", "unit": "%"}, {"measurement": "Inactive effect (%) (inactivation activity)", "setting": "TSWV", "result": "69.3 ± 2.4", "unit": "%"}, {"measurement": "Protective effect (%)", "setting": "TSWV", "result": "61.7 ± 5.2", "unit": "%"}, {"measurement": "Inactive effect (%) (inactivation activity)", "setting": "TSWV; listed as ningnanmycin", "result": 69.3, "unit": "%"}, {"measurement": "EC50", "setting": "TSWV", "result": "149 ± 8.7", "unit": "µg/mL"}]}, {"molecule": "GAGAGCAAUUGUGUCAGAA (ssRNA)", "note": "[biotinylated RNA (BLI)]", "values": [{"measurement": "Kd", "setting": "N WT (NWT)", "result": 7.3, "unit": "nM"}]}]}
